Measurements published in ChEMBL document CHEMBL1667754, “Synthesis and biological activity of pyrazolothienotetrahydroisoquinoline and [1,2,4]triazolo[3,4-a]thienotetrahydroisoquinoline derivatives” (2011).

How the values were obtained:
[1] = test system: Escherichia coli; assay: Antibacterial activity against Escherichia coli at 50 uL/well by well diffusion assay; type: functional
In short: (§1)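 Bauer-type diffusion assay. Test compounds were at 2% in DMSO. The read-out was the diameter (mm) of the inhibition zone, with chloramphenicol as the reference agent.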

[2] = test system: Micrococcus luteus; assay: Antibacterial activity against Micrococcus luteus at 50 uL/well by well diffusion assay; type: functional; in short: as §1
[3] = test system: Trichophyton rubrum; assay: Antifungal activity against Trichophyton rubrum at 50 uL/well by well diffusion assay; type: functional
In short: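 Agar discs (10 mm) carrying spores and hyphae were shaken in sterile distilled water. 1 mL of the spore suspension was plated and mixed with 15 mL molten SDA, then left to set. Compounds were at 2% in DMSO, applied per Bauer's diffusion method. The read-out was the inhibition zone (mm).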

[4] = test system: Aspergillus niger; assay: Antifungal activity against Aspergillus niger at 2% by disc diffusion assay
[5] = test system: Fusarium oxysporum; assay: Antifungal activity against Fusarium oxysporum at 2% by disc diffusion assay
[6] = test system: Aspergillus flavus; assay: Antifungal activity against Aspergillus flavus at 2% by disc diffusion assay
[7] = test system: Geotrichum candidum; assay: Antifungal activity against Geotrichum candidum at 2% by disc diffusion assay
[8] = test system: Candida albicans; assay: Antifungal activity against Candida albicans at 200 ug/disc by disc diffusion assay
[9] = test system: Scopulariopsis brevicaulis; assay: Antifungal activity against Scopulariopsis brevicaulis at 2% by disc diffusion assay
[10] = test system: Bacillus cereus; assay: Antibacterial activity against Bacillus cereus at 200 ug/disc by disc diffusion assay
[11] = test system: Serratia marcescens; assay: Antibacterial activity against Serratia marcescens at 200 ug/disc by disc diffusion assay
[12] = test system: Staphylococcus aureus; assay: Antibacterial activity against Staphylococcus aureus at 200 ug/disc by disc diffusion assay
[13] = test system: Pseudomonas aeruginosa; assay: Antibacterial activity against Pseudomonas aeruginosa at 200 ug/disc by disc diffusion assay

Row | Structure (SMILES) | diameter of the inhibition zone (DIZ) [1] | diameter of the inhibition zone (DIZ) [2] | diameter of the inhibition zone (DIZ) [3] | diameter of the inhibition zone (DIZ) [4] | diameter of the inhibition zone (DIZ) [5] | diameter of the inhibition zone (DIZ) [6] | diameter of the inhibition zone (DIZ) [7] | diameter of the inhibition zone (DIZ) [8] | diameter of the inhibition zone (DIZ) [9] | diameter of the inhibition zone (DIZ) [10] | diameter of the inhibition zone (DIZ) [11] | diameter of the inhibition zone (DIZ) [12] | diameter of the inhibition zone (DIZ) [13]
1 | NC(=O)c1sc2c(c1N)c1c(c3nncn32)CCCC1 | 0 mm | 0 mm | 0 mm | 0 mm | 0 mm | 0 mm | 0 mm | 0 mm | 0 mm | 10 mm | 0 mm | 8 mm | 0 mm
2 | CC(=O)CSc1c(C#N)c2c(c3nncn13)CCCC2 | 8 mm | 12 mm | 0 mm | 0 mm | 0 mm | 0 mm | 0 mm | 0 mm | 0 mm | 12 mm | 12 mm | 10 mm | 0 mm
3 | CC(=O)c1sc2c(c1N)c1c(c3nncn32)CCCC1 | 0 mm | 0 mm | 0 mm | 0 mm | 0 mm | 0 mm | 0 mm | 0 mm | 0 mm | 0 mm | 0 mm | 0 mm | 0 mm
4 | N#Cc1c2c(c3nncn3c1SCC(=O)c1ccccc1)CCCC2 | 10 mm | 14 mm | 0 mm | 16 mm | 11 mm | 20 mm | 8 mm | 11 mm | 10 mm | 14 mm | 0 mm | 0 mm | 0 mm
5 | Nc1c(C(=O)c2ccccc2)sc2c1c1c(c3nncn32)CCCC1 | 10 mm | 11 mm | 0 mm | 13 mm | 0 mm | 15 mm | 8 mm | 11 mm | 8 mm | 0 mm | 0 mm | 0 mm | 0 mm
6 | N#CCSc1nc(NN)c2c(c1C#N)CCCC2 | 0 mm | 0 mm | 0 mm | 0 mm | 0 mm | 0 mm | 0 mm | 10 mm | 0 mm | 0 mm | 10 mm | 8 mm | 0 mm
7 | Cc1cc(C)n(-c2nc(SCC#N)c(C#N)c3c2CCCC3)n1 | 0 mm | 0 mm | 0 mm | 8 mm | 8 mm | 0 mm | 10 mm | 12 mm | 0 mm | 8 mm | 10 mm | 8 mm | 0 mm
8 | CCOC(=O)CSc1nc(NN)c2c(c1C#N)CCCC2 | 0 mm | 0 mm | 0 mm | 0 mm | 0 mm | 0 mm | 0 mm | 0 mm | 0 mm | 8 mm | 0 mm | 8 mm | 0 mm
9 | CCOC(=O)CSc1nc(-n2nc(C)cc2C)c2c(c1C#N)CCCC2 | 10 mm | 0 mm | 0 mm | 0 mm | 0 mm | 0 mm | 10 mm | 0 mm | 0 mm | 0 mm | 10 mm | 7 mm | 0 mm
10 | N#Cc1c(SCC(N)=O)nc(NN)c2c1CCCC2 | 11 mm | 0 mm | 0 mm | 0 mm | 10 mm | 0 mm | 10 mm | 0 mm | 0 mm | 0 mm | 8 mm | 0 mm | 0 mm
11 | Cc1cc(C)n(-c2nc(SCC(N)=O)c(C#N)c3c2CCCC3)n1 | 0 mm | 0 mm | 0 mm | 8 mm | 0 mm | 0 mm | 0 mm | 0 mm | 0 mm | 0 mm | 0 mm | 10 mm | 0 mm
12 | CC(=O)CSc1nc(NN)c2c(c1C#N)CCCC2 | 12 mm | 0 mm | 20 mm | 0 mm | 0 mm | 0 mm | 12 mm | 11 mm | 0 mm | 11 mm | 8 mm | 0 mm | 0 mm
13 | CC(=O)CSc1nc(-n2nc(C)cc2C)c2c(c1C#N)CCCC2 | 13 mm | 0 mm | 17 mm | 0 mm | 10 mm | 0 mm | 8 mm | 10 mm | 0 mm | 0 mm | 8 mm | 0 mm | 0 mm
14 | O=C(N[C@H](CO)[C@H](O)c1ccc([N+](=O)[O-])cc1)C(Cl)Cl [CHLORAMPHENICOL] | 34 mm | 18 mm |  |  |  |  |  |  |  | 30 mm | 40 mm | 20 mm | 17 mm
15 | Clc1ccccc1C(c1ccccc1)(c1ccccc1)n1ccnc1 [CLOTRIMAZOLE] |  |  | 40 mm | 25 mm | 25 mm | 26 mm | 26 mm | 27 mm | 27 mm |  |  |  | 
